Test results from ChEMBL document CHEMBL1132562, “Ajoene is an inhibitor and subversive substrate of human glutathione reductase and Trypanosoma cruzi trypanothione reductase: crystallographic, kinetic, and spectroscopic studies” (J Med Chem, 1999).
Calls of active or inactive are those of the source. The calls are words filed in the database; no cut-off is given here.

Legend:
[1] = target: T1, Glutathione reductase, mitochondrial (Homo sapiens) (UniProt P00390); assay: Kcat value determined against human Glutathione reductase (GR) by reduction of cytochrome c
T1 sequence (whole entry): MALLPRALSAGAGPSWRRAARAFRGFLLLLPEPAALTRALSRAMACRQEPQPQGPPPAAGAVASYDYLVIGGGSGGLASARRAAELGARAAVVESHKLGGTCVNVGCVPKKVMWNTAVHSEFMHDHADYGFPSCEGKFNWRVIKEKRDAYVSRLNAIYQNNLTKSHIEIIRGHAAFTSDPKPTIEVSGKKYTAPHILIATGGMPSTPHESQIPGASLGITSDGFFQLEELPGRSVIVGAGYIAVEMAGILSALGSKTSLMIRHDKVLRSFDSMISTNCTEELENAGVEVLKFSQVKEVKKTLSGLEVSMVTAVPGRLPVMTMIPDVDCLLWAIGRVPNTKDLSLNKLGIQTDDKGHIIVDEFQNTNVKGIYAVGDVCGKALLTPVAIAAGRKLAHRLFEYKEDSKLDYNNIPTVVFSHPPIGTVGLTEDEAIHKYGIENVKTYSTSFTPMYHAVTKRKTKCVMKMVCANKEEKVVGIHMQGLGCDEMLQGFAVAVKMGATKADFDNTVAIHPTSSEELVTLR
Outline: (§1)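 1–2 U human GR preincubated 2 min at 25 °C with 200 μM NADPH and 25 μM horse heart cytochrome c in assay buffer, pH 7.5. Reaction started with 200 μM ajoene or DATS. Cytochrome c reduction followed at 550 nm (ε 19.1 mM⁻¹ cm⁻¹). Controls without enzyme. Superoxide tested by adding superoxide dismutase.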

[2] = target: T1, Glutathione reductase, mitochondrial (Homo sapiens); assay: kcat/Km value determined against human Glutathione reductase (GR)
Outline: (§2)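 Recombinant human glutathione reductase in GR assay buffer (phosphate, 200 mM KCl, 1 mM EDTA, pH 6.9) at 25 °C with 150 μM NADPH and ajoene or DATS as substrate. NADPH consumption read at 340 nm. Where GSH is present, it is added to the mixture. Controls held NADPH and enzyme only (intrinsic oxidase activity).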

[3] = target: T1, Glutathione reductase, mitochondrial (Homo sapiens); assay: kcat/Km value determined against human Glutathione reductase (GR) by oxidation of NADPH; outline: as §2
[4] = target: T1, Glutathione reductase, mitochondrial (Homo sapiens); assay: Percent inhibition of 0.3 uM (Z)-ajoene in the absence of NADPH for 15 min at 37 C; NI=No Inhibition
Outline: (§3)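 GR (0.4–1.0 U in 200 μL; 0.3 μM) incubated at 37 °C in GR assay buffer, pH 6.9, with 200 μM NADPH (or without) and 12.5–200 μM ajoene. Ethanol replaced inhibitor in controls. 2-μL aliquots taken over time were assayed for remaining activity in a standard GR assay: 100 μM NADPH, 1 mM GSSG, 340 nm, 25 °C.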

[5] = target: T1, Glutathione reductase, mitochondrial (Homo sapiens); assay: Percent inhibition of 0.3 uM (Z)-ajoene in the presence of NADPH for 15 min at 37 C; outline: as §3
[6] = target: T1, Glutathione reductase, mitochondrial (Homo sapiens); assay: Kcat value determined against human Glutathione reductase (GR) by oxidation of NADPH; outline: as §2
[7] = target: Trypanothione reductase (Trypanosoma cruzi) (UniProt P28593); assay: Kcat value determined against Trypanothione reductase (TR) by oxidation of NADPH
Outline: (§4)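 T. cruzi trypanothione reductase, recombinant, with NADPH and ajoene as substrate in TR assay buffer (40 mM Hepes, 1 mM EDTA, pH 7.5) at 25 °C. NADPH oxidation followed as absorbance decrease at 340 nm. Controls held only NADPH and enzyme, giving the intrinsic oxidase activity.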

[8] = target: Trypanothione reductase (Trypanosoma cruzi) (UniProt P28593); assay: kcat/Km value determined against Trypanothione reductase (TR); outline: as §4
[9] = target: Trypanothione reductase (Trypanosoma cruzi) (UniProt P28593); assay: kcat/Km value determined against Trypanothione reductase (TR) by oxidation of NADPH; outline: as §4
[10] = target: Trypanothione reductase (Trypanosoma cruzi) (UniProt P28593); assay: Percent inhibition of Trypanothione reductase (TR) with 200 uM (Z)-ajoene in the presence of NADPH at 37 C
Outline: (§5)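 T. cruzi TR (0.4–1.0 U in 200 μL) incubated at 37 °C with 200 μM NADPH and 200 μM ajoene for up to 60 min. Aliquots assayed for residual activity: 100 μM NADPH, 120 μM trypanothione disulfide, Hepes pH 7.5, 340 nm decrease.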

[11] = target: T1, Glutathione reductase, mitochondrial (Homo sapiens); assay: Kcat value determined against human Glutathione reductase (GR) by reduction of cytochrome c in the presence of GSH; outline: as §1
[12] = target: T1, Glutathione reductase, mitochondrial (Homo sapiens); assay: Percent inhibition of 0.3 uM (E)-ajoene in the absence of NADPH for 15 min at 37 C; NI=No Inhibition; outline: as §3
[13] = target: T1, Glutathione reductase, mitochondrial (Homo sapiens); assay: Percent inhibition of 0.3 uM (E)-ajoene in the presence of NADPH for 15 min at 37 C; outline: as §3
[14] = target: T1, Glutathione reductase, mitochondrial (Homo sapiens); assay: Kcat value determined against human Glutathione reductase (GR) by oxidation of NADPH in the presence of GSH; outline: as §2
[15] = target: Trypanothione reductase (Trypanosoma cruzi) (UniProt P28593); assay: Percent inhibition of Trypanothione reductase (TR) with 200 uM (E)-ajoene in the presence of NADPH at 37 C; outline: as §5

Trypanothione reductase (Trypanosoma cruzi), sequence (P28593 whole entry, looked up): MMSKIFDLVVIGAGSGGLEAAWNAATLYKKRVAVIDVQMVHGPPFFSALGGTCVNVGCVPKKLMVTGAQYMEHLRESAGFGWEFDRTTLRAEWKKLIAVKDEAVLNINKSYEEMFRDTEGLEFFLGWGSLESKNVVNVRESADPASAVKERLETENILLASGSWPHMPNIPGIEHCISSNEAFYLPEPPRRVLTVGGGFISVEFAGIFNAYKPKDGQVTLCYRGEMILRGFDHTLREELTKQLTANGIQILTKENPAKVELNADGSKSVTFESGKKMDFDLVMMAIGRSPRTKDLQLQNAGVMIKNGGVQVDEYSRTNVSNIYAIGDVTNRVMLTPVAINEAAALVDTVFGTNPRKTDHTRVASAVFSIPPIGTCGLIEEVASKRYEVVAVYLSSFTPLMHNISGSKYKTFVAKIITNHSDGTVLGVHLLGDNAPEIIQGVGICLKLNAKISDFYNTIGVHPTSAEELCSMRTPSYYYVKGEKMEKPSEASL

Row | k cat [1] [s⁻¹] | k cat/Km [2] [M⁻¹ s⁻¹] | k cat/Km [3] [M⁻¹ s⁻¹] | inhibition [4] | inhibition [5] [%] | k cat [6] [s⁻¹] | k cat [7] [s⁻¹] | k cat/Km [8] [M⁻¹ s⁻¹] | k cat/Km [9] [M⁻¹ s⁻¹] | inhibition [10] [%] | k cat [11] [s⁻¹] | inhibition [12] | inhibition [13] [%] | k cat [14] [s⁻¹] | inhibition [15] [%] | SMILES
1 | 0.06 | 6800 | 6840 | inactive | 50 | 2.6 | 0.67 | 340 | 335 | 40 |  |  |  |  |  | C=CCSS/C=C\C[S+]([O-])CC=C (centres undefined)
2 |  |  | 1000 |  |  | 0.16 |  |  |  |  |  |  |  |  |  | C=CCSSSCC=C
3 | 0.1 | 680 | 425 |  |  | 0.34 | 0.67 | 340 | 335 |  | 0.32 | inactive | 50 | 1.47 | 50 | C=CCSS/C=C/C[S+]([O-])CC=C (centres undefined)
